Measurements from ChEMBL document CHEMBL3259670, “Discovery of 1-aryloxyethyl piperazine derivatives as Kv1.5 potassium channel inhibitors (part I)” (Eur J Med Chem, 2014).
One block for each molecule: values may come before it. Activity calls are given as the source filed them. The rule behind the calls is not given here.

What was measured:
MDR1 [1] = assay: (§1) Apparent permeability from basolateral to apical side in MDCK cells expressing MDR1; type: ADME, cell-based, Canis lupus familiaris; settings: dog, MDCK-MDR1
Outline: (§2)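 Bidirectional transport (apical→basolateral and basolateral→apical) was measured in parental MDCK cells and in MDR1-MDCK cells, which stably express multidrug resistance gene 1, to assess P-glycoprotein substrate status. Apparent permeability coefficients (Papp) were determined for each direction. Efflux ratios are ratios of the directional Papp values, computed per cell line. Mean ± SD, n = 3.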

[2] = (§3) Apparent permeability from basolateral to apical side in MDCK cells; type: ADME, cell-based, Canis lupus familiaris; settings: dog; outline: as §2
[3] = (§4) Apparent permeability from apical to basolateral side in MDCK cells; type: ADME, cell-based, Canis lupus familiaris; settings: dog; outline: as §2
MDCK [4] = assay: Efflux ratio of permeability from apical to basolateral over basolateral to apical in MDCK cells expressing MDR1; type: ADME, cell-based, Canis lupus familiaris; settings: dog; outline: as §2
[5] = Dissociation constant, pKa of the compound; type: physicochemical
Outline: (§5)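 pKa and log D at pH 7.4 were determined by Avdeef–Bucher potentiometric titration on a Gemini Profiler instrument.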

MDCK [6] = assay: Efflux ratio of permeability from apical to basolateral over basolateral to apical in MDCK cells; type: ADME, cell-based, Canis lupus familiaris; settings: dog; outline: as §2
[7] = Partition coefficient, log D of the compound at pH 7.4; type: physicochemical; settings: octanol/water; outline: as §5
MDR1 [8] = assay: (§6) Apparent permeability from apical to basolateral side in MDCK cells expressing MDR1; type: ADME, cell-based, Canis lupus familiaris; settings: dog, MDCK-MDR1; outline: as §2
[9] = target: Potassium voltage-gated channel subfamily A member 5 (Homo sapiens, UniProt P22460); assay: Inhibition of human Kv1.5 channel expressed in HEK293 cells by whole cell patch clamp assay; type: cell-based
Outline: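 Whole-cell patch clamp was done on transfected HEK293 cells, harvested by trypsin and used the same day, with 4–6 MΩ pipettes at 25 °C. IKur was elicited by 500-ms steps to +60 mV from a −80 mV holding potential at 0.1 Hz. Compound was applied at least 5 min after current stabilization. IC50 came from cell-by-cell Hill fits, with at least 3 cells per concentration; mean ± SD.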

MDCK [10] = assay: as §1; type: ADME, cell-based, Canis lupus familiaris; settings: dog, mdck; outline: as §2
MDCK [11] = assay: as §3; type: ADME, cell-based, Canis lupus familiaris; settings: dog; outline: as §2
MDCK [12] = assay: as §4; type: ADME, cell-based, Canis lupus familiaris; settings: dog; outline: as §2
MDCK [13] = assay: as §6; type: ADME, cell-based, Canis lupus familiaris; settings: dog, mdck; outline: as §2
Rattus norvegicus [14] = assay: Inhibition of Cacl2-Ach-induced atrial fibrillation Sprague-Dawley rat model assessed as reduction in duration of atrial fibrillation at 2.5 mg/kg, ip during day 4 to day 7; type: functional, organism-based; design: dose 2.5 mg/kg; settings: Cardiac atrium
Rattus norvegicus [15] = assay: Inhibition of Cacl2-Ach-induced atrial fibrillation Sprague-Dawley rat model assessed as increase in atrial effective refractory period at 2.5 mg/kg, ip; settings: Cardiac atrium
Rattus norvegicus [16] = assay: Inhibition of Cacl2-Ach-induced atrial fibrillation Sprague-Dawley rat model assessed as reduction in duration of atrial fibrillation at 2.5 mg/kg, ip during day 1 to day 3; type: functional, organism-based; design: dose 2.5 mg/kg; settings: Cardiac atrium
[17] = Toxicity in SPF mouse compound administered through iv; type: organism-based; settings: in vivo
Outline: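 Acute toxicity by tail-vein iv injection in SPF mice: 70 animals in 7 groups, one given distilled water (30 mL/kg) and six given 84.6, 79.8, 75.3, 71, 67 or 63.2 mg/kg. Behaviour, mental state, excrement and death observed continuously over 0-0.5 h, every 0.5 h to 6 h, then daily for 15 days. LD50 derived by the Bliss-Finney method.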

Rattus norvegicus [18] = assay: Inhibition of Cacl2-Ach-induced atrial fibrillation Sprague-Dawley rat model assessed as reduction in duration of atrial fibrillation at 1.25 mg/kg, ip during day 1 to day 3; type: functional, organism-based; design: dose 1.25 mg/kg; settings: Cardiac atrium
Rattus norvegicus [19] = assay: Inhibition of Cacl2-Ach-induced atrial fibrillation Sprague-Dawley rat model assessed as reduction in duration of atrial fibrillation at 1.25 mg/kg, ip during day 4 to day 7; type: functional, organism-based; design: dose 1.25 mg/kg; settings: Cardiac atrium
Rattus norvegicus [20] = assay: Inhibition of Cacl2-Ach-induced atrial fibrillation Sprague-Dawley rat model assessed as increase in atrial effective refractory period at 1.25 mg/kg, ip; settings: Cardiac atrium

Potassium voltage-gated channel subfamily A member 5, sequence (P22460 whole entry): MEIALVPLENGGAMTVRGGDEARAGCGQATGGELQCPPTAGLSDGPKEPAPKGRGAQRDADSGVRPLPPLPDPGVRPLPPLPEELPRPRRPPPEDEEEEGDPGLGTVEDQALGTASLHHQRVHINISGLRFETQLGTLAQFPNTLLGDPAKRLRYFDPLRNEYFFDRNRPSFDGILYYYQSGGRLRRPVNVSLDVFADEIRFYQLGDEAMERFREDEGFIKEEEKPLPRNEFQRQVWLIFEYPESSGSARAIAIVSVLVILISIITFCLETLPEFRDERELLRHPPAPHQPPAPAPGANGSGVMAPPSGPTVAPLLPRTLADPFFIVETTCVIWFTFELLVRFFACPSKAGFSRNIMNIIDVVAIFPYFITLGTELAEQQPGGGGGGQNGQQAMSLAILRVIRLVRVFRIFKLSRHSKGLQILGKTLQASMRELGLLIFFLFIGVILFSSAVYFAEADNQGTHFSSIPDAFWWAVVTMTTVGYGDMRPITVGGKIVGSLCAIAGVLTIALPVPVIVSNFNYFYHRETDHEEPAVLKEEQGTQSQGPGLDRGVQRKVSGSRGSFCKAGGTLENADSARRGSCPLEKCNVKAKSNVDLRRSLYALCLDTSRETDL

Compound: Cc1ccc(OCCN2CCN(C(=O)c3cccs3)CC2)cc1
- Papp B→A (MDR1 [1]): 32.8 ×10⁻⁶ cm/s
- Papp B→A [2]: 31.1 ×10⁻⁶ cm/s
- Papp A→B [3]: 20 ×10⁻⁶ cm/s
- Ratio (MDCK [4]): 0.78
- pKa [5]: 6.4
- Ratio (MDCK [6]): 0.64
- logD [7]: 3.24
- Papp A→B (MDR1 [8]): 25.6 ×10⁻⁶ cm/s
- IC50 [9]: 1.52 µM

Compound: O=C(CN1CCN(CCOc2ccc(OC(F)(F)F)cc2)CC1)Nc1nccs1
- Papp (MDCK [10]): 19.6 ×10⁻⁶ cm/s
- Papp (MDCK [11]): 16.9 ×10⁻⁶ cm/s
- Papp (MDCK [12]): 12.2 ×10⁻⁶ cm/s
- Ratio (MDCK [4]): 1.42
- pKa [5]: 6.74
- Ratio (MDCK [6]): 1.5
- logD [7]: 3.94
- Papp (MDCK [13]): 16.3 ×10⁻⁶ cm/s
- IC50 [9]: 2.29 µM

Compound: Cc1ccc(OCCN2CCN(C(=O)c3ccccc3)CC2)cc1
- IC50 [9]: 25.3 µM

Compound: Cc1ccc(C(=O)N2CCN(CCOc3ccc(Cl)cc3)CC2)cc1
- IC50 [9]: 4.51 µM

Compound: O=C(c1cccs1)N1CCN(CCOc2ccccc2)CC1
- IC50 [9]: 37.5 µM

Compound: CC(C)NCC(O)c1ccc(NS(C)(=O)=O)cc1 (configuration not stated)
- Activity (Rattus norvegicus [14]): Active
- Activity (Rattus norvegicus [15]): Active
- Activity (Rattus norvegicus [16]): inactive

Compound: COc1ccc(OCCN2CCN(CC(=O)Nc3nccs3)CC2)cc1
- IC50 [9]: 9.13 µM

Compound: COc1ccc(C(=O)N2CCN(CCOc3ccc(Cl)cc3)CC2)cc1
- IC50 [9]: 5.5 µM

Compound: Cc1ccc(OCCN2CCN(CC(=O)Nc3nccs3)CC2)c(C)c1
- IC50 [9]: 17.2 µM

Compound: COc1ccc(OCCN2CCN(C(=O)c3cccs3)CC2)cc1
- IC50 [9]: 21.9 µM

Compound: O=C(CN1CCN(CCOc2ccccc2Cl)CC1)Nc1nccs1
- IC50 [9]: 3.39 µM

Compound: COc1ccc(NC(=O)CN2CCN(CCOc3ccc(C#N)cc3)CC2)cc1
- IC50 [9]: 14.5 µM

Compound: COc1ccc(NC(=O)CN2CCN(CCOc3ccc(Cl)cc3)CC2)cc1
- IC50 [9]: 2.62 µM

Compound: Cc1ccccc1OCCN1CCN(CC(=O)Nc2ccccc2)CC1
- IC50 [9]: 11.8 µM

Compound: O=C(c1ccccc1)N1CCN(CCOc2ccc(Cl)cc2)CC1
- IC50 [9]: 3.97 µM

Compound: O=C(CN1CCN(CCOc2ccc(OC(F)(F)F)cc2)CC1)Nc1ccccc1
- IC50 [9]: 7.33 µM

Compound: O=C(c1cccs1)N1CCN(CCOc2ccc(Cl)cc2)CC1
- Papp B→A (MDR1 [1]): 19.3 ×10⁻⁶ cm/s
- Papp B→A [2]: 21.9 ×10⁻⁶ cm/s
- Papp A→B [3]: 21.3 ×10⁻⁶ cm/s
- LD50 [17]: 73.7 mg/kg
- Ratio (MDCK [4]): 0.84
- Activity (Rattus norvegicus [14]): Active
- pKa [5]: 6.35
- Ratio (MDCK [6]): 0.97
- Activity (Rattus norvegicus [15]): Active
- logD [7]: 1.94
- Activity (Rattus norvegicus [18]): inactive
- Activity (Rattus norvegicus [16]): inactive
- Activity (Rattus norvegicus [19]): Active
- Papp A→B (MDR1 [8]): 16.1 ×10⁻⁶ cm/s
- IC50 [9]: 0.72 µM
- Activity (Rattus norvegicus [20]): Active

More lines, in order of falling IC50 [9], values ahead:

- IC50 [9]: 56.7 µM
Compound: O=C(c1ccccc1Cl)N1CCN(CCOc2ccccc2)CC1

- IC50 [9]: 29.4 µM
Compound: O=C(CN1CCN(CCOc2ccccc2)CC1)Nc1ccccc1Cl

- IC50 [9]: 10.1 µM
Compound: COc1ccc(NC(=O)CN2CCN(CCOc3ccccc3)CC2)cc1

- IC50 [9]: 9.74 µM
Compound: O=C(c1cccs1)N1CCN(CCOc2ccccc2Cl)CC1

- IC50 [9]: 9.1 µM
Compound: N#Cc1ccc(OCCN2CCN(CC(=O)Nc3ccccc3)CC2)cc1

- IC50 [9]: 5.02 µM
Compound: Cc1ccc(NC(=O)CN2CCN(CCOc3ccc(Cl)cc3)CC2)cc1

- IC50 [9]: 4.49 µM
Compound: Cc1ccc(NC(=O)CN2CCN(CCOc3ccc(C#N)cc3)CC2)cc1

- IC50 [9]: 4.38 µM
Compound: O=C(CN1CCN(CCOc2ccc(Cl)cc2)CC1)Nc1ccccc1

- Papp B→A (MDR1 [1]): 31.5 ×10⁻⁶ cm/s
- Papp B→A [2]: 19.1 ×10⁻⁶ cm/s
- Papp A→B [3]: 17 ×10⁻⁶ cm/s
- Ratio (MDCK [4]): 1.24
- pKa [5]: 5.23
- Ratio (MDCK [6]): 0.89
- logD [7]: 3.73
- Papp A→B (MDR1 [8]): 39.1 ×10⁻⁶ cm/s
- IC50 [9]: 1.48 µM
Compound: O=C(c1cccs1)N1CCN(CCOc2ccc(Cl)cc2Cl)CC1
